The results in this text go back to ChEMBL document CHEMBL3525972, “Characterization of aldehyde oxidase enzyme activity in cryopreserved human hepatocytes” (Drug Metab Dispos, 2012).

For data set [1], the target named is T1, Aldehyde oxidase (Homo sapiens, UniProt Q06278).
T1 sequence (Q06278 whole entry): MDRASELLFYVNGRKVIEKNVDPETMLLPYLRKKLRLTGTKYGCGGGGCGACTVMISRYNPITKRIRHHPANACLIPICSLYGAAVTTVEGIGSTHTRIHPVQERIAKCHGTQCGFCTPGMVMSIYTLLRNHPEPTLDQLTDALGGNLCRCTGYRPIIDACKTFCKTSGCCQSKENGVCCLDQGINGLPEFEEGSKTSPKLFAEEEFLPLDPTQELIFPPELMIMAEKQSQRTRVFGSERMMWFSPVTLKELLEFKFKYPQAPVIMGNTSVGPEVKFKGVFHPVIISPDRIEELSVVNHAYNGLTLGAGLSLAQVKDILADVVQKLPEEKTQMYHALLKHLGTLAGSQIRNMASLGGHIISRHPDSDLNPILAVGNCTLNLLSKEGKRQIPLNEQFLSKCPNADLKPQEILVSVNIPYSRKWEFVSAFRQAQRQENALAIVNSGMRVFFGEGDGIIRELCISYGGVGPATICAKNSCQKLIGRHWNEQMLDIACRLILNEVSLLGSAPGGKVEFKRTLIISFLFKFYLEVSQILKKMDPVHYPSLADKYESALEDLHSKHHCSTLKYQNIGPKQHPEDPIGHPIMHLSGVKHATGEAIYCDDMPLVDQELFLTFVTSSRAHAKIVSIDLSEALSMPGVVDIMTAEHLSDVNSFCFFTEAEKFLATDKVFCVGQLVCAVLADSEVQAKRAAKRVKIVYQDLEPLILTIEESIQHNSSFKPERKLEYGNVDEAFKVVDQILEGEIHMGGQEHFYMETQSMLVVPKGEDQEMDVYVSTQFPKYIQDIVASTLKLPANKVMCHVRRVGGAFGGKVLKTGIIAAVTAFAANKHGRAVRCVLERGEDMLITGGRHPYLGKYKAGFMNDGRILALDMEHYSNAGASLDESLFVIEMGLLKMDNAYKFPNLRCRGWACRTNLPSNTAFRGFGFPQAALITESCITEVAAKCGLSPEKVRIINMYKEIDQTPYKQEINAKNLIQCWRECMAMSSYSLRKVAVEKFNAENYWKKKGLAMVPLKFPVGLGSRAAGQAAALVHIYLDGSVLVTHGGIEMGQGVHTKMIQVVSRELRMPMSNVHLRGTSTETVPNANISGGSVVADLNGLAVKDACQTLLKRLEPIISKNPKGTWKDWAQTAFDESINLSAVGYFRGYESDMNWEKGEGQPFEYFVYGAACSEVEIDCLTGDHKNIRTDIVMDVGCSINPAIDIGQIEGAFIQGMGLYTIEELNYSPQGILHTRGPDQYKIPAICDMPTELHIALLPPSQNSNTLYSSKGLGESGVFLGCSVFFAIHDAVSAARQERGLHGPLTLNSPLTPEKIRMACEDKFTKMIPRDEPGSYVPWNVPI
In words: Retention time in cryopreserved human hepatocytes assessed as aldehyde oxidase-mediated metabolite formation treated with 10 uM of carbazeran by LC-MS extracted ion chromatogram analysis. It counts as ADME, cell-based, Hepatocyte. In short, it runs like this:
(§1)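 Cryopreserved human hepatocytes (lot OOO) were thawed for ~2 min at 37°C, diluted 1/50 in warm recovery medium or WME, spun at 100 x g for 6 min, and resuspended in WME at a final 2.0 x 10^6 cells/mL. They were incubated with 10 µM substrate for 120 min at 37°C. Reactions were stopped with two volumes of cold acetonitrile, then spun, dried under N2 and reconstituted. Read-out was positive-ESI Orbitrap LC-MS extracted ion chromatograms.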

The target of data set [2] is T1, Aldehyde oxidase. The experiment in a line: Retention time in cryopreserved human hepatocytes assessed as aldehyde oxidase-mediated metabolite formation treated with 10 uM of O6-benzylguanine by LC-MS extracted ion chromatogram analysis. In kind it is ADME, cell-based, Hepatocyte. A digest of the protocol: as §1
In data set [3] the target is T1, Aldehyde oxidase. In words: Drug level in cryopreserved human hepatocytes assessed as aldehyde oxidase-mediated metabolite formation treated with 10 uM of BIBU1476 by LC-MS extracted ion chromatogram analysis. In kind it is ADME, cell-based, Hepatocyte.
In data set [4] the target is T1, Aldehyde oxidase. The experiment in a line: Drug level in cryopreserved human hepatocytes assessed as aldehyde oxidase-mediated metabolite formation treated with 10 uM of BIBX1382 by LC-MS extracted ion chromatogram analysis. It counts as ADME, cell-based, Hepatocyte. A digest of the protocol:
as §1

Data set [5] concerns the target T1, Aldehyde oxidase. In words: Drug metabolism in cryopreserved human hepatocytes assessed as aldehyde oxidase-mediated parent compound retention time at 10 uM by LC-MS extracted ion chromatogram analysis. In kind it is ADME, cell-based, Hepatocyte. In short, it runs like this:
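Cryopreserved human hepatocytes (lot OOO) were thawed for ~2 min at 37°C, diluted 1/50 in warm recovery medium or WME, spun at 100 x g for 6 min, and resuspended in WME at a final 2.0 x 10^6 cells/mL. Reactions were stopped with two volumes of cold acetonitrile, then spun, dried under N2 and reconstituted. Read-out was positive-ESI Orbitrap LC-MS extracted ion chromatograms.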

In data set [6] the target is T1, Aldehyde oxidase. In words: Drug metabolism in cryopreserved human hepatocytes assessed as aldehyde oxidase-mediated 8-(3-chloro-4-fluorophenylamino)-2-imino-6-oxo-2,3,5,6-tetrahydropyrimido[5,4-d]pyrimidin-3-ium formation at 10 uM by LC-MS extracted ion chromatogram analysis. It counts as ADME, cell-based, Hepatocyte. A digest of the protocol: as §1
Data set [7] has as its target T1, Aldehyde oxidase. In words: Drug metabolism in cryopreserved human hepatocytes assessed as aldehyde oxidase-mediated N-(but-1-en-2-yl)-8-(3-chloro-4-fluorophenylamino)-6-oxo-6,7-dihydropyrimido[5,4-d]pyrimidin-2-aminium formation at 10 uM by LC-MS extracted ion chromatogram analysis. It counts as ADME, cell-based, Hepatocyte. A digest of the protocol:
as §1

The target in data set [8] is T1, Aldehyde oxidase. The experiment in a line: Drug metabolism in cryopreserved human hepatocytes assessed as aldehyde oxidase-mediated 3-(8-(3-chloro-4-fluorophenylamino)-6-oxo-6,7-dihydropyrimido[5,4-d]pyrimidin-2-ylamino)pent-4-en-1-ylium formation at 10 uM by LC-MS extracted ion chromatogram analysis. In kind it is ADME, cell-based, Hepatocyte. A digest of the protocol: as §1

For data set [9], the target named is T1, Aldehyde oxidase. In words: Retention time in cryopreserved human hepatocytes assessed as aldehyde oxidase-mediated metabolite formation treated with 10 uM of zaleplon by LC-MS extracted ion chromatogram analysis. It counts as ADME, cell-based, Hepatocyte. In short, it runs like this:
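Cryopreserved human hepatocytes (Lot OOO), thawed at 37°C, spun at 100 x g, resuspended in Williams' Medium E, then incubated at 2.0 x 10^6 cells/mL with 10 µM substrate for 120 min at 37°C. Quenched with two volumes of cold acetonitrile, centrifuged, supernatant dried under N2 and reconstituted in 85:15 water/acetonitrile (0.1% formic acid). Analysed by high-resolution ESI-positive Orbitrap LC-MS using extracted ion chromatograms.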

The target of data set [10] is T1, Aldehyde oxidase. The experiment in a line: Retention time in cryopreserved human hepatocytes assessed as aldehyde oxidase-mediated metabolite formation treated with 10 uM of XK-469 by LC-MS extracted ion chromatogram analysis. In kind it is ADME, cell-based, Hepatocyte. A digest of the protocol: as §1
Data set [11] deals with T1, Aldehyde oxidase. The experiment in a line: Drug metabolism in cryopreserved human hepatocytes assessed as aldehyde oxidase-mediated metabolite formation at 10 uM by LC-MS extracted ion chromatogram analysis in presence of hydralazine.
A further data set is described as follows: clinical. The following applies: human, in vivo.
Data set [12] is described as follows: Oral bioavailability in human. The following applies: in vivo. In kind it is ADME, organism-based.
Data set [13] concerns the target T1, Aldehyde oxidase. The experiment in a line: Drug metabolism in cryopreserved human hepatocytes assessed as aldehyde oxidase-mediated N-(but-1-en-2-yl)-8-(3-chloro-4-fluorophenylamino)pyrimido[5,4-d]pyrimidin-2-aminium formation at 10 uM by LC-MS extracted ion chromatogram analysis. It counts as ADME, cell-based, Hepatocyte. A digest of the protocol:
as §1

Data set [14] addresses T1, Aldehyde oxidase. In words: Drug metabolism in cryopreserved human hepatocytes assessed as aldehyde oxidase-mediated 3-(8-(3-chloro-4-fluorophenylamino)pyrimido[5,4-d]pyrimidin-2-ylamino)pent-4-en-1-ylium formation at 10 uM by LC-MS extracted ion chromatogram analysis. In kind it is ADME, cell-based, Hepatocyte. A digest of the protocol: as §1
Data set [15] addresses T1, Aldehyde oxidase. In words: Drug metabolism in cryopreserved human hepatocytes assessed as aldehyde oxidase-mediated 8-(3-chloro-4-fluorophenylamino)-2-imino-2,3-dihydropyrimido[5,4-d]pyrimidin-3-ium formation at 10 uM by LC-MS extracted ion chromatogram analysis. In kind it is ADME, cell-based, Hepatocyte. In short, it runs like this: as §1

Each structure is given as a SMILES string.

On to `CCNC(=O)OC1CCN(c2n[nH]c(=O)c3cc(OC)c(OC)cc23)CC1`, for which the Retention_time on Aldehyde oxidase [1] is listed as 13.9 min.
`Nc1nc(OCc2ccccc2)c2[nH]c(O)nc2n1`: the Retention_time at Aldehyde oxidase [2] is recorded as 12.5 min.
Turning to `N=c1nc2c(Nc3ccc(F)c(Cl)c3)nc(=O)[nH]c2c[nH]1`, the Drug metabolism entry on Aldehyde oxidase [3] is recorded as “metabolite_detected”.
As to `C=C(CC)Nc1ncc2nc(=O)[nH]c(Nc3ccc(F)c(Cl)c3)c2n1`, the Drug metabolism result on Aldehyde oxidase [3] is recorded as “metabolite_detected”.
For the molecule `Nc1ncc2ncnc(Nc3ccc(F)c(Cl)c3)c2n1`, at Aldehyde oxidase [4], the Drug metabolism result was “metabolite_detected”.
On to `CN1CCC(Nc2ncc3nc(=O)[nH]c(Nc4ccc(F)c(Cl)c4)c3n2)CC1`, for which the Retention time at Aldehyde oxidase [5] came to 10.7 min. Moreover, the Drug metabolism entry on Aldehyde oxidase [6], on Aldehyde oxidase [7] and at Aldehyde oxidase [8] was “metabolite_detected” each time.
`C=C(CC)Nc1ncc2ncnc(Nc3ccc(F)c(Cl)c3)c2n1`: the Drug metabolism result on Aldehyde oxidase [4] is recorded as “metabolite_detected”.
`CCN(C(C)=O)c1cccc(-c2cc(=O)[nH]c3c(C#N)cnn23)c1`: the Retention_time on Aldehyde oxidase [9] turned out to be 12.7 min.
For `C[C@@H](Oc1ccc(OC2N=c3cc(Cl)ccc3=NC2=O)cc1)C(=O)O` (some centres undefined), the Retention_time on Aldehyde oxidase [10] is 15.7 min.
As for `C=CC(CC)Nc1ncc2nc(=O)[nH]c(Nc3ccc(F)c(Cl)c3)c2n1` (centres undefined), the Drug metabolism result at Aldehyde oxidase [3] is “metabolite_detected”.
For `C=CC(CC)Nc1ncc2ncnc(Nc3ccc(F)c(Cl)c3)c2n1` (centres undefined), at Aldehyde oxidase [4], the Drug metabolism result is given as “metabolite_detected”.
On to `Nc1nc(OCc2ccccc2)c2[nH]cnc2n1` [6-O-BENZYLGUANINE], for which, on Aldehyde oxidase [11], the Drug metabolism entry is listed as “metabolite_not_detected”. Also, the Retention_time at Aldehyde oxidase [5] stood at 10.5 min. In “clinical”, this molecule yielded a clearance of 15.6 mL/min/kg.
As for `CCNC(=O)OC1CCN(c2nncc3cc(OC)c(OC)cc23)CC1` [CARBAZERAN], the bioavailability in data set [12] was below 5%.
With `CN1CCC(Nc2ncc3ncnc(Nc4ccc(F)c(Cl)c4)c3n2)CC1` [FALNIDAMOL], the Drug metabolism entry was “metabolite_not_detected” on Aldehyde oxidase [11], “metabolite_detected” on Aldehyde oxidase [13], “metabolite_detected” on Aldehyde oxidase [14] and “metabolite_detected” at Aldehyde oxidase [15]. Further, the bioavailability in data set [12] was determined as 2%. Further, at Aldehyde oxidase [5], the Retention time was determined as 12.5 min. Besides, the clearance in “clinical” was found to be 25 mL/min/kg.
Turning to `C[C@@H](Oc1ccc(Oc2cnc3ccc(Cl)cc3n2)cc1)C(=O)O` [R(+)XK469], on Aldehyde oxidase [5], the Retention_time is 17.4 min. The clearance in the data set “clinical” was below 1 mL/min/kg.
For the molecule `CCN(C(C)=O)c1cccc(-c2ccnc3c(C#N)cnn23)c1` [ZALEPLON], on Aldehyde oxidase [5], the Retention_time worked out at 14.5 min. The molecule also registered a clearance in “clinical” of 15.7 mL/min/kg.
